Measured values pooled from the literature.
Each line is one published result; the experiments were not run side by side.

SMILES	system	setting	AUC(0-t)
CN1CCN(C2CCN(c3nccc4[nH]c(-c5cc(F)cc(F)c5)nc34)CC2)CC1	mouse, blood	intravenous, 2 mg/kg	1.95 µM·h
C[C@H](NC(=O)C(C)(C)Oc1ccc(C(F)(F)F)cn1)[C@@H](Cc1ccc(Cl)cc1)c1cccc(C#N)c1	mouse, plasma	oral, 6 µmol/kg, single dose	5.3 µM·h
CCc1cc(OC)c2nccc(N3CCc4c(cc(Cn5ccnc5)cc4-c4cn(C)nc4C(F)(F)F)C3=O)c2c1	male CD-1 mouse, plasma	intravenous, 3 mg/kg	3330 ng·h/mL
CC[C@H](C)[C@@H]1NC(=O)[C@@](C)(NC(=O)[C@H](CCCNC(=N)N)NC(=O)[C@H](CC(C)C)NC(=O)[C@@H](NC(=O)[C@H](CCC(N)=O)NC(=O)[C@H](CC(C)C)NC(C)=O)[C@@H](C)O)CCCC=CCCC[C@@](C)(C(=O)N[C@@H](CC(C)C)C(=O)N[C@@H](Cc2ccc3ccccc3c2)C(N)=O)NC(=O)[C@H](CCCNC(=N)N)NC(=O)[C@H](CCC(N)=O)NC1=O	male BALB/c mouse, plasma	subcutaneous, 10 mg/kg	140000 ng·h/mL
COc1ccc2nccc(N3CCc4c(cc(Cn5ccnc5)cc4-c4cn(C)nc4C(F)(F)F)C3=O)c2c1	male CD-1 mouse, plasma	oral, 50 mg/kg	33800 ng·h/mL
CN1CCN(CC2CCN(c3cncc4[nH]c(-c5cc(F)cc(F)c5)nc34)CC2)CC1	mouse, blood	oral, 10 mg/kg	3.57 µM·h
CCc1cc(C(=O)NC)c2nccc(N3CCc4c(cc(Cn5ccnc5)cc4-c4cn(C)nc4C(F)(F)F)C3=O)c2c1	male CD-1 mouse, plasma	intravenous, 3 mg/kg	4180 ng·h/mL
CSc1cc(Oc2ccnc3[nH]c(=O)cnc23)ccc1NC(=O)Nc1cc(C(C)(C)C)nn1-c1ccccc1	BALB/c mouse, plasma	intravenous, 2 mg/kg	95 µM·h
COc1ccc(C(O)COc2ccc(-c3csc(-c4ccc(OCC(O)c5ccc(OC)c(OC)c5)cc4)n3)cc2)cc1OC (stereo not shown)	C57BL/6 mouse, plasma	oral, 75 mg/kg	73000 ng·h/mL
COc1nc(-c2cc(C)c(N[C@@H](C)c3ccc(F)cc3)nn2)ccc1-n1cnc(C)c1	male CD-1 mouse, plasma	intravenous, 1 mg/kg, single dose	4020 ng·h/mL
CC(C)(C)c1cc(NC(=O)Nc2ccc(Oc3ccnc4[nH]c(=O)cnc34)cc2F)n(-c2ccccc2)n1	BALB/c mouse, plasma	oral, 10 mg/kg	416 µM·h
Cc1ccc2cncc(N3CCc4c(cc(Cn5ccnc5)cc4-c4cn(C)nc4C(F)(F)F)C3=O)c2c1	male CD-1 mouse, plasma	oral, 50 mg/kg	36300 ng·h/mL
CN1CCN(C(=O)CN[C@@H]2C[C@H]2c2ccc(OCc3ccccc3)cc2)CC1	mouse, plasma	intraperitoneal, 10 mg/kg	1660 ng·h/mL
CCOc1ccc(Cc2cc([C@@H]3O[C@H](CO)[C@@H](O)[C@H](O)[C@H]3O)ccc2Cl)cc1	male C57BL/6 mouse, plasma	intravenous, 1 mg/kg	680 ng·h/mL
FC(F)(F)Oc1ccc(Nc2cc(-c3cn[nH]c3)ncn2)cc1	male BALB/c mouse, plasma	oral, 20 mg/kg	6110 ng·h/mL
CCOC(=O)c1sc(Nc2ncccn2)nc1-c1ccccn1	male CD-1 mouse, plasma	intravenous, 2 mg/kg	448 ng·h/mL
CC(C)(Nc1nc(-c2ccccn2)nc2ccccc12)c1ccccn1	female BALB/c mouse, plasma	intravenous, 1 mg/kg	1450 ng·h/mL
CN1CCC(N2CCN(c3nccc4[nH]c(-c5ccc(F)c(F)c5)nc34)CC2)CC1	mouse, blood	intravenous, 2 mg/kg	6.77 µM·h
O=S(=O)(c1ccc(-c2ccc3nccc(Nc4ccncn4)c3c2)cc1)N1CCOCC1	female BALB/c mouse, brain	intraperitoneal, 10 mg/kg	120 ng·h/mL
COc1nc(-c2cc(C)c(N[C@@H](C)c3c(F)cc(F)cc3F)nn2)ccc1-n1cnc(C)c1	male CD-1 mouse, plasma	intravenous, 1 mg/kg, single dose	2500 ng·h/mL

SMILES	system	setting	AUC(0-t)
CN1CCN(c2nccc3nc(-c4ccc(F)c(F)c4)[nH]c23)CC1	mouse, blood	intravenous, 2 mg/kg	3.58 µM·h
CN1CCN(C(=O)c2cc3c(Nc4ccc(OC(F)(F)F)cc4)ncnc3s2)CC1	male BALB/c mouse, plasma	oral, 20 mg/kg	2410 ng·h/mL
CN1CCC[C@H](CN2c3ccccc3Sc3ccccc32)C1.Cl	mouse, plasma	oral, 64 mg/kg, single dose	6010 ng·h/mL
COc1nc(-c2cc(C)c(N[C@@H](C)c3cc(F)cc(F)c3)nn2)ccc1-n1cnc(C)c1	male CD-1 mouse, plasma	oral, 5 mg/kg, single dose	9560 ng·h/mL
Cc1ccc(NC(=O)c2ccc(CN3CCN(C)CC3)cc2)cc1Nc1nccc(-c2cncc(-c3oncc3C)c2)n1	male C57BL/6 mouse, plasma	oral, 100 mg/kg/day	37800 ng·h/mL
COc1cc(OC)c2nccc(N3CCc4c(cc(Cn5ccnc5)cc4-c4cn(C)nc4C(F)(F)F)C3=O)c2c1	male CD-1 mouse, plasma	intravenous, 3 mg/kg	803 ng·h/mL
Cc1nc(-c2cnc(NC(C)C)n(C)c2=O)ccc1Oc1ccnc(-c2cnn(C)c2)c1	female mouse, plasma	oral, 3.75 mg/kg, single dose	29000 ng·h/mL
CS(=O)(=O)CCNCc1ccc(-c2ccc3ncnc(Nc4ccc(OCc5cccc(F)c5)c(Cl)c4)c3c2)o1	nude mouse, plasma	oral, 200 mg/kg, single dose	234000 ng·h/mL
CN1C(=O)c2ccccc2[S@+]([O-])c2ccc(C(=O)NCCc3cccs3)cc21	male C57BL/6 mouse, plasma	intraperitoneal, 30 mg/kg, single dose	7800 ng·h/mL
CN1CCN(CC2CCN(c3nccc4[nH]c(-c5cc(F)cc(F)c5)nc34)CC2)CC1	mouse, blood	intravenous, 2 mg/kg	2.42 µM·h
CC=Cc1ccc(O)c(OC)c1	mouse, plasma	intranasal, 100 mg/kg	9980 ng·h/mL
CNCCN(C)c1cc(C#N)cc(CCc2cc(C)cc(N)n2)c1	male BALB/c mouse, plasma	oral, 10 mg/kg	162 ng·h/mL
CC(C)OC(=O)c1sc(Nc2ncccn2)nc1-c1cnccn1	male CD-1 mouse, plasma	oral, 2.5 mg/kg	54 ng·h/mL
Cc1c2c(n(-c3ccc(F)cc3Cl)c1-c1ccc(OS(=O)(=O)CCC(F)(F)F)cc1)CCN(N1CCCCC1)C2=O	mouse, plasma	oral, 6 µmol/kg, single dose	0.89 µM·h
CNC(=O)c1cc(Oc2ccc(NC(=O)Nc3ccc(Cl)c(C(F)(F)F)c3)c(F)c2)ccn1	male mouse, plasma	oral, 10 mg/kg, single dose	18000 ng·h/mL
C=CC(=O)N1CC2CC(n3nc(-c4ccc(C(=O)Nc5ccccn5)cc4)c4c(N)ncnc43)CC2C1 (stereo not shown)	SCID mouse, plasma	oral, 0.2 mg/kg	8.63 ng·h/mL
Cn1ccnc1N1CCN(CC2CCN(c3nccc4[nH]c(-c5cc(F)cc(F)c5)nc34)CC2)CC1	mouse, blood	intravenous, 2 mg/kg	7.88 µM·h
C[C@H]1[C@@H](O)O[C@@H]2O[C@@]3(C)CC[C@H]4[C@H](C)CC[C@@H]1[C@@]24OO3	female SCID mouse, plasma	oral, 60 mg/kg	382 ng·h/mL
CNC(=O)c1cc(OC)cc2c(N3CCc4c(cc(Cn5ccnc5)cc4-c4cn(C)nc4C(F)(F)F)C3=O)ccnc12	male CD-1 mouse, plasma	oral, 50 mg/kg	144000 ng·h/mL
Fc1ccc(-c2nc3c(N4CCC(CN5CCOCC5)CC4)nccc3[nH]2)cc1F	BALB/c mouse, blood	oral, 20 mg/kg	34.6 µM·h
